Source: ChEMBL document CHEMBL4138044, “Withaferin A induces cell death and differentiation in multiple myeloma cancer stem cells” (Medchemcomm, 2017)
Active and inactive are the calls of the source. The calls are words filed in the database; no cut-off is given here.

Key:
[1] = test system: Multiple myeloma cancer stem cell; experiment: Antiproliferative activity against human multiple myeloma cancer stem cells after 72 hrs by MTT assay; assay type: functional, cell-based
Method in brief: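 MM-CSCs plated at 5000 cells/well and allowed to adhere 24 h, then exposed to 0–10 μM WFA for 72 h. MTT added for 2 h. Growth taken as absorbance relative to vehicle-control wells ×100. IC50 fitted from at least five concentrations; mean of three independent experiments ± SEM.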

[2] = Antiproliferative activity against human […] cells after 72 hrs by XTT assay; assay type: functional, cell-based
Method in brief: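 RPMI 8226 cells in RPMI 1640 with 10% FBS, plated at 15 000 cells/well and treated immediately with 0–10 μM WFA for 72 h. XTT added for 4 h. Growth as absorbance relative to vehicle control ×100. IC50 fitted from at least five concentrations; mean of three independent experiments ± SEM.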

[3] = test system: Multiple myeloma cancer stem cell; experiment: Induction of morphological changes in human multiple myeloma cancer stem cells assessed as appearance in spherical shape at 1.25 uM after 24 hrs by phalloidin/DAPI staining-based assay; assay type: functional
Method in brief: (§1)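 MM-CSCs seeded at 5000 cells/well and allowed to adhere 24 h, then treated with increasing WFA for 24 h. Fixed in 4% paraformaldehyde for 10 min, permeabilized with 0.1% Triton X-100 for 5 min, stained with 5 U/mL phalloidin for 20 min and 1 μg/mL DAPI for 5 min at room temperature. Imaged; cell area and circularity quantified; 3 experiments.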

[4] = Cytotoxicity against human CD34-positive hematopoietic stem cells assessed as decrease in cell viability at 10 uM after 24 hrs by calcein AM/ethidium homodimer staining-based flow cytometric method
[5] = test system: RPMI-8226 (Homo sapiens); experiment: Cell cycle arrest in human RPMI-8226 cells assessed as accumulation at S phase at 1.25 uM […] by FxCycle violet staining-based flow cytometric method (reference value: 40.9%)
[6] = test system: Multiple myeloma cancer stem cell; experiment: Cytotoxicity against human multiple myeloma cancer stem cells assessed as dead cells at 10 uM after 24 hrs by calcein AM/ethidium homodimer staining-based flow cytometric method (reference value: 0.7%); assay type: functional
[7] = Cytotoxicity against human RPMI18226 cells assessed as cell viability at 10 uM after 24 hrs by calcein AM/ethidium homodimer staining-based flow cytometric method (reference value: 67.7%); assay type: functional; conditions: RPMI18226, 24 h, read-out: Activity
[8] = species: Homo sapiens; experiment: Cell cycle arrest in human […] cells assessed as accumulation at sub-G1 phase […] by FxCycle violet staining-based flow cytometric method; assay type: functional
Method in brief: (§2)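 Cells treated 24 h with vehicle or WFA; MM-CSCs were seeded at 100 000 per well and left to adhere 24 h first, RPMIs seeded at 300 000 per well and treated at once. Floating and adherent cells fixed and permeabilized, adjusted to 10^6 cells/mL in PBS, then stained with FxCycle DNA dye for 30 min at room temperature. Flow cytometry; ≥3 independent experiments, mean ± SEM.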

[9] = test system: Multiple myeloma cancer stem cell; experiment: Cell cycle arrest in human multiple myeloma cancer stem cells assessed as accumulation at G1 phase at 0.62 uM […] by FxCycle violet staining-based flow cytometric method (reference value: 45.1%); assay type: functional; method in brief: as §2
[10] = test system: RPMI-8226 (Homo sapiens); experiment: Cell cycle arrest in human RPMI-8226 cells assessed as accumulation at S phase at 2.5 uM […] by FxCycle violet staining-based flow cytometric method (reference value: 40.9%)
[11] = species: Homo sapiens; experiment: Induction of apoptosis in human […] cells assessed as increase in late apoptotic cells at 1.25 uM after 24 hrs by annexin V/propidium iodide staining-based flow cytometric method; assay type: functional, cell-based
Method in brief: (§3)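 Annexin V/propidium iodide apoptosis staining after 24 h WFA. MM-CSCs adhered 24 h before treatment; RPMIs treated immediately after seeding at 300 000 per well. Floating and adherent cells washed, adjusted to 10^6 cells/mL, stained 15 min at room temperature, flow cytometry separating viable, early and late apoptotic cells; ≥3 independent experiments, mean ± SEM.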

[12] = Cytotoxicity against human CD34-positive hematopoietic stem cells assessed as decrease in cell viability at <5 uM after 24 hrs by calcein AM/ethidium homodimer staining-based flow cytometric method
[13] = test system: Multiple myeloma cancer stem cell; experiment: Cell cycle arrest in human multiple myeloma cancer stem cells assessed as accumulation at G2/M phase at 2.5 uM […] by FxCycle violet staining-based flow cytometric method (reference value: 22.9%); assay type: functional; method in brief: as §2
[14] = test system: Multiple myeloma cancer stem cell; experiment: Induction of differentiation of human multiple myeloma cancer stem cells assessed as upregulation of Kit mRNA expression at 0.31 to 5 uM after 24 hrs by qPCR method; assay type: functional, cell-based
Method in brief: (§4)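 MM-CSCs treated with vehicle or increasing WFA concentrations for 24 h. Relative mRNA levels of the stemness markers then measured; mean ± SEM of 3 independent experiments, one-way ANOVA with Bonferroni test.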

[15] = test system: Multiple myeloma cancer stem cell; experiment: Cell cycle arrest in human multiple myeloma cancer stem cells assessed as accumulation at G1 phase at 2.5 uM […] by FxCycle violet staining-based flow cytometric method (reference value: 45.1%); assay type: functional; method in brief: as §2
[16] = test system: Multiple myeloma cancer stem cell; experiment: Cytotoxicity against human multiple myeloma cancer stem cells assessed as dying cells at 10 uM after 24 hrs by calcein AM/ethidium homodimer staining-based flow cytometric method (reference value: 3.6%); assay type: functional
[17] = test system: Multiple myeloma cancer stem cell; experiment: Induction of differentiation of human multiple myeloma cancer stem cells assessed as downregulation of SOX2 mRNA expression at 0.31 to 5 uM after 24 hrs by qPCR method; assay type: functional, cell-based; method in brief: as §4
[18] = species: Homo sapiens; experiment: Induction of apoptosis in human […] cells assessed as decrease in viable cells at 1.25 uM after 24 hrs by annexin V/propidium iodide staining-based flow cytometric method; assay type: functional, cell-based; method in brief: as §3
[19] = test system: Multiple myeloma cancer stem cell; experiment: Induction of differentiation of human multiple myeloma cancer stem cells assessed as downregulation of CD166 mRNA expression at 0.31 to 5 uM after 24 hrs by qPCR method; assay type: functional, cell-based; method in brief: as §4
[20] = test system: RPMI-8226 (Homo sapiens); experiment: Cell cycle arrest in human RPMI-8226 cells assessed as accumulation at S phase at 0.62 uM […] by FxCycle violet staining-based flow cytometric method (reference value: 40.9%)
[21] = test system: Multiple myeloma cancer stem cell; experiment: Cytotoxicity against human multiple myeloma cancer stem cells assessed as cell viability at 2.5 uM after 24 hrs by calcein AM/ethidium homodimer staining-based flow cytometric method (reference value: 95.7%); assay type: functional; conditions: read-out: Activity
[22] = test system: Multiple myeloma cancer stem cell; experiment: Induction of morphological changes in human multiple myeloma cancer stem cells assessed as appearance in circular shape at 0.62 uM after 24 hrs by phalloidin/DAPI staining-based assay; assay type: functional; method in brief: as §1
[23] = Cell cycle arrest in human […] cells assessed as accumulation at sub-G1 phase at 0.62 uM […] by FxCycle violet staining-based flow cytometric method (reference value: 10.8%); assay type: functional; method in brief: as §2
[24] = Cytotoxicity against human RPMI18226 cells assessed as dead cells at 10 uM after 24 hrs by calcein AM/ethidium homodimer staining-based flow cytometric method (reference value: 21.4%); assay type: functional
[25] = test system: Multiple myeloma cancer stem cell; experiment: Antimigratory activity in human multiple myeloma cancer stem cells at 2.5 uM after 24 hrs by scratch assay; assay type: functional, cell-based
Method in brief: (§5)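 MM-CSCs seeded at 100 000 cells per well, grown 24 h to a confluent monolayer, scratched with a pipette tip and imaged at 0 h. Cells then treated with increasing WFA concentrations for 24 h and the same spot re-imaged. Percent unfilled space = scratch width at 24 h / width at 0 h × 100; recovery = 100 − unfilled. 3 independent experiments.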

[26] = test system: Multiple myeloma cancer stem cell; experiment: Induction of differentiation of human multiple myeloma cancer stem cells assessed as downregulation of CD151 mRNA expression at 0.31 to 5 uM after 24 hrs by qPCR method; assay type: functional, cell-based; method in brief: as §4
[27] = test system: Multiple myeloma cancer stem cell; experiment: Cell cycle arrest in human multiple myeloma cancer stem cells assessed as accumulation at G1 phase at 1.25 uM […] by FxCycle violet staining-based flow cytometric method (reference value: 45.1%); assay type: functional; method in brief: as §2
[28] = test system: Multiple myeloma cancer stem cell; experiment: Antimigratory activity in human multiple myeloma cancer stem cells at 0.62 to 1.25 uM after 24 hrs by scratch assay; assay type: functional, cell-based; method in brief: as §5
[29] = Cell cycle arrest in human […] cells assessed as accumulation at sub-G1 phase at 2.5 uM […] by FxCycle violet staining-based flow cytometric method (reference value: 10.8%); assay type: functional; method in brief: as §2
[30] = test system: Multiple myeloma cancer stem cell; experiment: Induction of differentiation of human multiple myeloma cancer stem cells assessed as upregulation of CD44 mRNA expression at 0.31 to 5 uM after 24 hrs by qPCR method; assay type: functional, cell-based; method in brief: as §4
[31] = species: Homo sapiens; experiment: Cytotoxicity against human RPMI18226 cells assessed as increase in dead cells at 1.25 uM after 24 hrs by calcein AM/ethidium homodimer staining-based flow cytometric method (reference value: 21.4%); assay type: functional, cell-based
[32] = Cytotoxicity against human RPMI18226 cells assessed as cell viability at 1.25 uM after 24 hrs by calcein AM/ethidium homodimer staining-based flow cytometric method (reference value: 67.7%); assay type: functional; conditions: RPMI18226, 24 h, read-out: Activity
[33] = Cell cycle arrest in human […] cells assessed as accumulation at G1 phase at 1.25 uM […] by FxCycle violet staining-based flow cytometric method (reference value: 28.2%); assay type: functional; method in brief: as §2
[34] = test system: Multiple myeloma cancer stem cell; experiment: Induction of apoptosis in human multiple myeloma cancer stem cells assessed as decrease in viable cells at 5 uM after 24 hrs by annexin V/propidium iodide staining-based flow cytometric method; assay type: functional; method in brief: as §3
[35] = test system: Multiple myeloma cancer stem cell; experiment: Induction of morphological changes in human multiple myeloma cancer stem cells assessed as appearance of larger cytoplasmic area at 1.25 uM after 24 hrs by phalloidin/DAPI staining-based assay; assay type: functional; method in brief: as §1
[36] = Cell cycle arrest in human […] cells assessed as accumulation at G2/M phase at 1.25 uM […] by FxCycle violet staining-based flow cytometric method (reference value: 20.2%); assay type: functional; method in brief: as §2
[37] = test system: Multiple myeloma cancer stem cell; experiment: Induction of morphological changes in human multiple myeloma cancer stem cells assessed as appearance of epithelial/lymphoblastic-like morphology at 0.62 uM after 24 hrs by phalloidin/DAPI staining-based assay; assay type: functional; method in brief: as §1
[38] = test system: Multiple myeloma cancer stem cell; experiment: Induction of morphological changes in human multiple myeloma cancer stem cells assessed as cell enlargement at 0.62 uM after 24 hrs by phalloidin/DAPI staining-based assay; assay type: functional; method in brief: as §1
[39] = test system: Multiple myeloma cancer stem cell; experiment: Induction of apoptosis in human multiple myeloma cancer stem cells assessed as increase in late apoptotic cells at 5 uM after 24 hrs by annexin V/propidium iodide staining-based flow cytometric method; assay type: functional; method in brief: as §3
[40] = test system: Multiple myeloma cancer stem cell; experiment: Cytotoxicity against human multiple myeloma cancer stem cells assessed as decrease in cell viability after 24 hrs by calcein AM/ethidium homodimer staining-based flow cytometric method; assay type: functional
[41] = test system: Multiple myeloma cancer stem cell; experiment: Cytotoxicity against human multiple myeloma cancer stem cells assessed as cell viability at 10 uM after 24 hrs by calcein AM/ethidium homodimer staining-based flow cytometric method (reference value: 95.7%); assay type: functional; conditions: read-out: Activity
[42] = Cell cycle arrest in human […] cells assessed as accumulation at sub-G1 phase at 1.25 uM […] by FxCycle violet staining-based flow cytometric method (reference value: 10.8%); assay type: functional; method in brief: as §2
[43] = species: Homo sapiens; experiment: Cytotoxicity against human RPMI18226 cells assessed as decrease in cell viability after 24 hrs by calcein AM/ethidium homodimer staining-based flow cytometric method; assay type: functional
[44] = test system: Multiple myeloma cancer stem cell; experiment: Cell cycle arrest in human multiple myeloma cancer stem cells assessed as accumulation at G2/M phase at 1.25 uM […] by FxCycle violet staining-based flow cytometric method (reference value: 22.9%); assay type: functional; method in brief: as §2
[45] = test system: Multiple myeloma cancer stem cell; experiment: Induction of differentiation of human multiple myeloma cancer stem cells assessed as downregulation of MSI2 mRNA expression at 0.31 to 5 uM after 24 hrs by qPCR method; assay type: functional, cell-based; method in brief: as §4

CC(C)C[C@H](NC(=O)[C@H](Cc1ccccc1)NC(=O)c1cnccn1)B(O)O [BORTEZOMIB]
IC50 [1]: 8.4 nM | IC50 [2]: 3.6 nM

CC1=C(CO)C(=O)O[C@@H]([C@@H](C)[C@H]2CC[C@H]3[C@@H]4C[C@H]5O[C@]56[C@@H](O)C=CC(=O)[C@]6(C)[C@H]4CC[C@]23C)C1 [WITHAFERIN A]
Activity [3]: Active | IC50 [1]: 650 nM | Activity [4]: Toxic | Activity [5]: 29.4% | Activity [6]: 56.4% | viability at 10 µM [7]: 8.2% | Activity [8]: Dose-dependent effect | Activity [9]: 21.5% | Activity [10]: 34% | Activity [11]: Active | Activity [12]: Non-Toxic | Activity [13]: 61.4% | Activity [14]: Active | Activity [15]: 19.5% | Activity [16]: 31.5% | Activity [17]: Active | Activity [18]: Active | Activity [19]: Active | Activity [20]: 31.7% | viability at 2.5 µM [21]: 64.6% | Activity [22]: Active | Activity [23]: 15.6% | Activity [24]: 87% | Activity [25]: Active | Activity [26]: Active | Activity [27]: 15.5% | Activity [28]: inactive | Activity [29]: 21.5% | Activity [30]: Active | Activity [31]: Active | IC50 [2]: 224 nM | viability at 1.25 µM [32]: 32.1% | Activity [33]: 19.1% | Activity [34]: Active | Activity [35]: Active | Activity [36]: 28.4% | Activity [37]: Active | Activity [38]: Active | Activity [39]: Active | Activity [40]: Dose-dependent effect | viability at 10 µM [41]: 12.1% | Activity [42]: 23.1% | Activity [43]: Dose-dependent effect | Activity [44]: 59.6% | Activity [45]: Active
